Experimental data: ChEMBL document CHEMBL1157270, “Physalins from Witheringia solanacea as modulators of the NF-kappaB cascade” (J Nat Prod, 2006)
The source made the active and inactive calls.

Assays:
HeLa [1] = assay: Cytotoxicity against human HeLa cells after 72 hrs by MTT assay; format: functional, cell-based
Outline: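 HeLa cells exposed to compound for 72 h, then incubated 2 h at 37 °C with 0.5 mg/mL MTT. Formazan dissolved in 90% 2-propanol with DMSO. IC50 read from the concentration–response.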

Jurkat [2] = assay: Induction of apoptosis in human Jurkat T cells assessed as sub-G0/G1 fraction at 10 uM after 24 hrs by flow cytometry; format: functional
Outline: (§1)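 Jurkat cells (10^6) grown in RPMI 1640 with 10% heat-inactivated FBS, 2 mM glutamine, penicillin and streptomycin, then treated 6 or 24 h. Cells fixed in 70% ethanol for 24 h at 4 °C, washed in PBS with 4% glucose, treated with RNase A (50 U/mL) and stained with PI (20 µg/mL) for 1 h at room temperature. Subdiploid (sub-G0/G1) percentage measured by flow cytometry.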

HeLa [3] = assay: Cytotoxicity against human HeLa cells at 100 ug/mL
HeLa [4] = assay: Inhibition of PMA-induced NF-kappaB activation in human HeLa cells at 8 uM after 7 hrs by IL6/luciferase reporter gene assay; format: cell-based
Outline: (§2)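 HeLa cells stably transfected with an IL-6 promoter–luciferase reporter, stimulated with PMA (50 ng/mL final) for 7 h in the presence of compound. Luminescence given as % of RLU of the PMA-stimulated control, mean of three experiments. Active if ≥30% of positive control. Unstimulated cells served as negative control.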

Jurkat [5] = assay: Induction of apoptosis in human Jurkat T cells assessed as sub-G0/G1 fraction at 1 uM after 6 hrs by flow cytometry; format: functional; outline: as §1
Jurkat [6] = assay: Induction of apoptosis in human Jurkat T cells assessed as sub-G0/G1 fraction at 20 uM after 6 hrs by flow cytometry; format: functional; outline: as §1
HeLa [7] = assay: Inhibition of PMA-induced NF-kappaB activation in human HeLa cells at 16 uM after 7 hrs by IL6/luciferase reporter gene assay; format: cell-based; outline: as §2
Jurkat [8] = assay: Induction of apoptosis in human Jurkat T cells assessed as sub-G0/G1 fraction at 20 uM after 24 hrs by flow cytometry; format: functional; outline: as §1
HeLa [9] = assay: Cytotoxicity against human HeLa cells after 7 hrs; format: functional, cell-based
Outline: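 HeLa cells stably carrying an IL-6 promoter–luciferase reporter, exposed to compound with PMA (50 ng/mL final) for 7 h. Toxicity judged visually at 40× magnification from changes in cell morphology.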

Jurkat [10] = assay: Induction of apoptosis in human Jurkat T cells assessed as sub-G0/G1 fraction at 10 uM after 6 hrs by flow cytometry; format: functional; outline: as §1
Jurkat [11] = assay: Induction of apoptosis in human Jurkat T cells assessed as sub-G0/G1 fraction at 1 uM after 24 hrs by flow cytometry; format: functional; outline: as §1
HeLa [12] = assay: Cytotoxicity against human HeLa cells at 100 uM; format: functional, cell-based
HeLa [13] = assay: Inhibition of PMA-induced NF-kappaB activation in human HeLa cells at 2 uM after 7 hrs by IL6/luciferase reporter gene assay relative to untreated control; format: cell-based; parameters: scale not given: the % may be the effect or the level left; outline: as §2
HeLa [14] = assay: Inhibition of PMA-induced NF-kappaB activation in human HeLa cells at 4 uM after 7 hrs by IL6/luciferase reporter gene assay relative to untreated control; format: cell-based; parameters: scale not given: the % may be the effect or the level left; outline: as §2
Jurkat [15] = assay: Inhibition of TNF-alpha-induced NF-kappaB activation in human Jurkat 5.1 cells preincubated for 30 mins measured after 6 hrs by HIV1-LTR luciferase assay; format: cell-based
Outline: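 5.1 cells preincubated with compound (5, 10, 20 µM) for 30 min, then stimulated with TNF (2 ng/mL) for 6 h. Lysis in Tris phosphate pH 7.8 buffer with Triton X-100. Luciferase read after subtracting lysis-buffer background and normalised to Bradford protein (RLU/µg). Result expressed as fold induction, mean of three experiments.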

Homo sapiens = organism: Homo sapiens; assay: Inhibition of NF-kappaB activation in human HeLa-Tet-On cells assessed as inhibition of doxycyclin-induced HIV1-LTR transactivation at 5 uM after 6 hrs by luciferase reporter gene assay; format: cell-based
Outline: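 HeLa-Tet-On-Luc cells seeded at 5 × 10^5 cells/mL the day before, then stimulated with doxycycline (2 µg/mL) with or without compound for 6 h. Cells washed in PBS and lysed, and luciferase activity measured.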

| Structure (SMILES) | IC50 (HeLa [1]) [nM] | Activity (Jurkat [2]) [%] | Activity (HeLa [3]) | Activity (HeLa [4]) | Activity (Jurkat [5]) [%] | Activity (Jurkat [6]) [%] | Activity (HeLa [7]) | Activity (Jurkat [8]) [%] | Activity (HeLa [9]) | Activity (Jurkat [10]) [%] | Activity (Jurkat [11]) [%] | Activity (HeLa [12]) | Activity (HeLa [13]) [%] | Activity (HeLa [14]) [%] | Activity (Jurkat [15]) | Activity (Homo sapiens) |
| --- | --- | --- | --- | --- | --- | --- | --- | --- | --- | --- | --- | --- | --- | --- | --- | --- |
| C[C@]12C(=O)C=CCC1=CC[C@@H]1[C@@H]2CC[C@]2(O)C(=O)O[C@@]3(C)[C@H]4C[C@]5(C)[C@@H](CO[C@@]16O[C@@]32[C@H]5C6=O)C(=O)O4 [PHYSALIN B] | 2000 | 49.7 | Toxic | Active | 1.83 | 2.08 | Active | 50 | Not toxic | 2.08 | 6.27 |  |  |  |  |  |
| C[C@@]12C[C@H]3OC(=O)[C@@H]1CO[C@@]14O[C@]5([C@H]2C1=O)[C@@](O)(CC[C@H]1[C@H]4C[C@@H](O)[C@@]2(O)CC=CC(=O)[C@]12C)C(=O)O[C@@]35C |  |  |  |  |  |  |  |  |  |  |  | Not toxic |  |  |  |  |
| C[C@@]12C[C@H]3OC(=O)[C@@H]1CO[C@]14O[C@]5([C@H]2C1=O)[C@@](O)(CC[C@H]1[C@H]4C[C@H]2O[C@]24CC=CC(=O)[C@]14C)C(=O)O[C@@]35C [PHYSALIN F] | 2000 | 58.2 |  | Active | 2.71 | 1.64 | Active | 64.6 | Not toxic | 2.07 | 50.2 | Toxic | 20 | 7 | Dose-dependent effect | inactive |
